This is a sample that favours compounds with a hit; in the whole collection about 5.5% have one here.
HePTP inhibitor – inhibitors of human HePTP phosphatase; recombinant HePTP phosphatase activity, OD absorbance; inhibition, % at 20 µM; 110,000 tested, 0.64% active; in the data active means inhibition above about 50%
E coli WT exp – E. coli BW25113 growth inhibition, expanded screen. OD600 absorbance. growth inhibition, % at 100 µM. 98,000 tested, 0.15% active;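 active means growth inhibition above about 50% at one test dose, limit read from the data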;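 further: growth measured after 20 h incubation at 37 °C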
PostGolgi ctrl – inhibits growth of the yeast control strain; inhibition, % at 10 µM; 98,000 tested, 5% active; AID 738; efflux-deficient yeast background strain, growth absorbance A615, 16 h
PLAP activator – human PLAP activation; P05187; purified PLAP enzyme, luminescent substrate read-out; stronger effect = higher value; activation fold at 20 µM; 96,000 tested, 1.2% active; AID 696; in the data active means activation fold above about 2
Target sequence (P05187 whole entry, looked up): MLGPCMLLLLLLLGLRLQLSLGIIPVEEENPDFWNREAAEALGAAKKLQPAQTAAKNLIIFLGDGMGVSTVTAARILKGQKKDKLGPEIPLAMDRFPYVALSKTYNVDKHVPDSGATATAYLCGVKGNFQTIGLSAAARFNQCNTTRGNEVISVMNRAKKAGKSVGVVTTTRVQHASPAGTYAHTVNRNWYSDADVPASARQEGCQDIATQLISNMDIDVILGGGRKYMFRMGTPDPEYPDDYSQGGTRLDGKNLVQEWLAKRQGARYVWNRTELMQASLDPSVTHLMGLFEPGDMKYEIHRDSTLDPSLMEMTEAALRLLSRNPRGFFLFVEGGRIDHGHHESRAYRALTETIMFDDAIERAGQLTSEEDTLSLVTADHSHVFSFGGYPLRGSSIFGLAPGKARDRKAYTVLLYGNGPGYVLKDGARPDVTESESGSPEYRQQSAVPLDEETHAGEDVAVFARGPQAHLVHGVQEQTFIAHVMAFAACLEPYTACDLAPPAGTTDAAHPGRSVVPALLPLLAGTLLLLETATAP
PostGolgi yeast – growth inhibition of a yeast mutant, post-Golgi transport screen | post-Golgi transport phenotypic cell assay | inhibition, % at 10 µM | 98,000 tested, 0.9% active | AID 739;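 further: yeast cells grown in 1536-well plates; yeast grown about 18 h at 30C before absorbance read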
tolC growth inh – blocks growth of E. coli BW25113 tolC mutant; OD615; growth inhibition, % at 10 µM (by protocol); 65,000 tested, 2.2% active; AID 573;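 active means growth inhibition at or above a cutoff equal to the mean over every tested compound plus 3 SD, cut at about 60% in these data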;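 further: growth measured after 20 h incubation at 37 °C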
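Assay system: tolC-deleted E. coli BW25113. Medium: kanamycin-containing LB broth (50 µg/mL). Dosing: 10 µM final, single dose. Timing: bacterial growth with compound for 20 h at 37 °C. Detection: A615 absorbance measurement. Read-out basis: growth inhibition in percent.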
Each line names hits and unclear results; the compound was inactive in the other large screens. Unless noted, no stated cut-off is given here; in the data, active means inhibition above about 30%; inactive means the rest.

Cc1cc(/C=N/n2cnnc2)c(C)n1-c1ccc(OCc2ccc(F)cc2)cc1	PostGolgi ctrl 61
CC1C(c2ccccc2)=[N+]([O-])C(C)(c2ccc(Cl)cc2)N1O (stereo not given)	none (no result: E coli WT exp, PostGolgi ctrl, PLAP activator, PostGolgi yeast, tolC growth inh)
CNc1nc(Nc2cccc([N+](=O)[O-])c2)nc(OCC(F)(F)F)n1	HePTP inhibitor 105 (no result: E coli WT exp, PostGolgi ctrl, PLAP activator, PostGolgi yeast, tolC growth inh)
O=C1N=c2ccccc2=C1c1sc(=S)n(-c2ccc(C(=O)O)cc2)c1O	HePTP inhibitor 100.0 (no result: E coli WT exp, PostGolgi ctrl, PLAP activator, PostGolgi yeast, tolC growth inh)
Cc1ccc(C2=NNC(C(O)C(O)C(O)C(O)CO)S2)cc1 (stereo not given)	PLAP activator 2 (no result: HePTP inhibitor, tolC growth inh)
Cc1c(Cl)cccc1-c1ccc(C(=O)Nc2ccc(Cl)cc2)o1	none (no result: E coli WT exp, PostGolgi ctrl, PLAP activator, PostGolgi yeast, tolC growth inh)
CC1CC(C)CN(c2ncc3c(n2)CC(c2ccccc2Cl)CC3=O)C1 (stereo not given)	PostGolgi ctrl 31.2
CCc1ccccc1NS(=O)(=O)c1ccc(SC)cc1	tolC growth inh 73
NC1=NC(=O)/C(=C/c2ccc(OS(=O)(=O)c3cccc([N+](=O)[O-])c3)cc2)S1	none (no result: E coli WT exp, PostGolgi ctrl, PLAP activator, PostGolgi yeast, tolC growth inh)
O=C(O)c1ccc(-n2c(O)c(/C=C3\C=Nc4ccccc43)sc2=S)cc1	HePTP inhibitor 57.4 (no result: E coli WT exp, PostGolgi ctrl, PLAP activator, PostGolgi yeast, tolC growth inh)
C/C(N)=C(/C#N)C(=O)COC(=O)c1ccncc1	PLAP activator 2.3
CCCCn1c(-c2csc3c2CCC(C)C3)n[nH]c1=S (stereo not given)	PostGolgi ctrl 42 (no result: HePTP inhibitor, tolC growth inh)
Cc1cc(/C=N/n2cnnc2)c(C)n1-c1ccc(Cl)cc1Cl	PostGolgi ctrl 37
Cc1ccc(-c2nc3cc(Cl)ccc3o2)cc1NC(=O)C(C)C	none (no result: E coli WT exp, PostGolgi ctrl, PLAP activator, PostGolgi yeast, tolC growth inh)
CO/N=C(\Cn1ncc(NC2CCCCC2)c(Br)c1=O)c1ccc(Cl)cc1	PostGolgi ctrl 76 (no result: HePTP inhibitor, tolC growth inh)
c1ccc(CN2c3ccccc3-c3nc4ccccc4n3C2c2ccccn2)cc1 (stereo not given)	PostGolgi ctrl 43 (no result: HePTP inhibitor, tolC growth inh)
CCN1CCCC1CNC(=O)C(=O)Nc1ccc(OC)cc1 (stereo not given)	PostGolgi ctrl 42 (no result: HePTP inhibitor, tolC growth inh)
COc1ccc(NS(=O)(=O)c2ccc(SC)cc2)cc1	PostGolgi ctrl 50
O=C(O)CCCN1C(=O)/C(=C\c2ccc(-c3ccc(Br)cc3)o2)SC1=S	HePTP inhibitor 94.3 (no result: E coli WT exp, PostGolgi ctrl, PLAP activator, PostGolgi yeast, tolC growth inh)
COCc1[nH]nc2c1C1(C(=O)N(C)c3ccccc31)C(C#N)=C(N)O2 (stereo not given)	none
COC(C)(C)CCCC(C)COC(C)=O (stereo not given)	none (no result: E coli WT exp, PostGolgi ctrl, PLAP activator, PostGolgi yeast, tolC growth inh)
Cc1cc(Cl)ccc1OCCCC(=O)N1CCCCC1	none (no result: HePTP inhibitor, tolC growth inh)
COc1cc(CNCc2ccccn2)ccc1OCc1c(Cl)cccc1Cl	PLAP activator 2 (no result: HePTP inhibitor, tolC growth inh)
Cc1[nH]nc(-c2ccc(O)cc2O)c1-c1ccc(Cl)cc1	PostGolgi ctrl 85, tolC growth inh 100
COc1ccc(OC)c(NC(=O)/C(=C/c2ccccc2)c2ccccc2)c1	none (no result: E coli WT exp, PostGolgi ctrl, PLAP activator, PostGolgi yeast, tolC growth inh)
O=C1CC(c2ccccc2)Cc2nc(N3CCc4ccccc4C3)ncc21 (stereo not given)	PostGolgi ctrl 45.8 (no result: HePTP inhibitor, tolC growth inh)
Cc1cc2c(cc1C)NC(c1cc(Br)ccc1F)C1=C(CC(C)(C)CC1=O)N2 (stereo not given)	none (no result: E coli WT exp, PostGolgi ctrl, PLAP activator, PostGolgi yeast, tolC growth inh)
O=C(CSc1nnc(-c2ccc(Cl)cc2)n1-c1ccccc1)N/N=C/c1ccc([N+](=O)[O-])cc1	none (no result: E coli WT exp, PostGolgi ctrl, PLAP activator, PostGolgi yeast, tolC growth inh)
O=C(c1ccccc1)N1CCN(C2CCC(c3ccccc3)CC2)CC1 (stereo not given)	none (no result: E coli WT exp, PostGolgi ctrl, PLAP activator, PostGolgi yeast, tolC growth inh)
N=C1C(c2nc3ccccc3[nH]2)=C(O)CN1c1ccc(CC(=O)O)cc1	PLAP activator 2.6 (no result: HePTP inhibitor, tolC growth inh)
CCOCCOC(=O)c1ccc(NC(=O)COc2ccc(C)cc2C(C)(C)C)cc1	none (no result: E coli WT exp, PostGolgi ctrl, PLAP activator, PostGolgi yeast, tolC growth inh)
COc1ccc(-c2csc(NC(=O)c3nc(-c4ccccc4)oc3C)n2)cc1	none (no result: HePTP inhibitor, tolC growth inh)
Cc1ccc(N2C(=O)C(Cl)=C(Nc3c(C)n(C)n(-c4ccccc4)c3=O)C2=O)cc1	PostGolgi ctrl 33
CCSc1nnc(NC(=O)c2cc(-c3ccc(OC)cc3)nc3ccccc23)s1	none (no result: E coli WT exp, PostGolgi ctrl, PLAP activator, PostGolgi yeast, tolC growth inh)
O=C1C2=C(NC3=C(C(=O)c4ccccc43)C23C(=O)Nc2ccccc23)c2ccccc21	none (no result: E coli WT exp, PostGolgi ctrl, PLAP activator, PostGolgi yeast, tolC growth inh)
C/C(=N\N=C(/N)SC1CC(=O)N(c2cccc(Cl)c2)C1=O)c1ccc(F)cc1 (stereo not given)	none (no result: E coli WT exp, PostGolgi ctrl, PLAP activator, PostGolgi yeast, tolC growth inh)
CSc1ccc(S(=O)(=O)Nc2ccc(N3CCOCC3)c(Cl)c2)cc1	tolC growth inh 100
Cc1oc(-c2ccccc2)nc1C(=O)Nc1nccs1	PLAP activator 2
O=C1/C(=C/c2ccc(Br)o2)SC(=S)N1Cc1ccccc1	HePTP inhibitor 56.0 (no result: E coli WT exp, PostGolgi ctrl, PLAP activator, PostGolgi yeast, tolC growth inh)
